The values below come from ChEMBL document CHEMBL4190292, “Electrophilic Triterpenoid Enones: A Comparative Thiol-Trapping and Bioactivity Study” (J Nat Prod, 2017).

Usually IC50 stands for the midpoint of a concentration-inhibition curve. Lower therefore signals inhibition by little substance.

Holding throughout (format): cell-based
The nature of data set [1]: Inhibition of TNF-alpha stimulated NF-kappaB (unknown origin) expressed in mouse NIH/3T3 cells after 6 hrs by luciferase reporter gene assay. Conditions: NIH3T3, 6 h. The method, boiled down:
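NIH-3T3-KBF-Luc mouse fibroblasts given TNFα (20 ng/mL) with or without compounds for 6 h. Cells washed, lysed in Tris-phosphate pH 7.8 buffer, and luciferase read on the supernatant. Inhibition expressed as percent of TNFα-induced NF-κB activity (100%). Mean of at least five independent experiments.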
(In general: Reporter assays use an easily measured gene product as a stand-in for the process of interest.)

Data set [2] concerns the target T1, Nuclear factor erythroid 2-related factor 2 (Homo sapiens) (UniProt Q16236).
T1 sequence (whole entry): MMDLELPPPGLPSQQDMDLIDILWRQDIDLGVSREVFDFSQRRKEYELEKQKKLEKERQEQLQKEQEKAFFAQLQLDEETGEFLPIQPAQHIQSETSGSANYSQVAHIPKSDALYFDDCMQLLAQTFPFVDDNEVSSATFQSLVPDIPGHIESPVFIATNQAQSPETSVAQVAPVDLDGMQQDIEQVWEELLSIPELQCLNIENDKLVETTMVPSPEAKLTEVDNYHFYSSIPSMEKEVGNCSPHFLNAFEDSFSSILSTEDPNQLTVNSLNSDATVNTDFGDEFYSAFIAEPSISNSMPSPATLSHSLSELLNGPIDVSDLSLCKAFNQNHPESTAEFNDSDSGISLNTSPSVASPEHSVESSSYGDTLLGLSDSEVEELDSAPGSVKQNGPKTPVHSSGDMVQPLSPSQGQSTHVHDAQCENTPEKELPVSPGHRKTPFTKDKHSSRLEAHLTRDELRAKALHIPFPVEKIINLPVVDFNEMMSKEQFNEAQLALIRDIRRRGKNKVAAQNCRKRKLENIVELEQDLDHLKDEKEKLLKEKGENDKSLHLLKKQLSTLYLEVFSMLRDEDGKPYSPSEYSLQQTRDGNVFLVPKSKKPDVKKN
In words: Activation of Nrf2 (unknown origin) expressed in human HaCaT-ARE-luc cells after 6 hrs by luciferase reporter gene assay relative to control tertbutylhydroquinone.

In data set [3] the test system is HeLa. Description: Cytotoxicity against human HeLa cells harboring pSTAT3-Luc assessed as reduction in cell viability at >5 to 10 uM.
Data set [4] relates to HaCaT. Description: Cytotoxicity against human HaCaT cells harboring pARE-Luc assessed as reduction in cell viability at >5 to 10 uM.
Data set [5] has as its target T2, Nuclear factor erythroid 2-related factor 2 (Homo sapiens, UniProt Q16236).
T2 sequence (Q16236 whole entry): T1 sequence (whole entry)
Description: Activation of Nrf2 (unknown origin) expressed in human HaCaT-ARE-luc cells after 6 hrs by luciferase reporter gene assay. The gist of the method:
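HaCaT-ARE-Luc keratinocytes in DMEM with 10% FBS, 37 °C, 5% CO2, exposed to compounds for 6 h. Cells then washed with PBS and lysed (Tris-phosphate pH 7.8, MgCl2, DTT, Triton X-100, glycerol, 15 min RT). Luciferase RLU read on the supernatant and EC50 derived. Mean of at least five independent experiments.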

For data set [6], the target named is Signal transducer and activator of transcription 3 (Homo sapiens, UniProt P40763). In words: Inhibition of IFN-gamma stimulated STAT3 (unknown origin) expressed in human HeLa cells after 6 hrs by luciferase reporter gene assay. The gist of the method: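 HeLa-STAT3-Luc cells stimulated with γIFN (20 IU/mL) with or without compounds for 6 h. PBS-washed cells lysed 15 min at room temperature and luciferase RLU measured. Values expressed as percent inhibition of IFN-γ-induced activity (taken as 100%). Mean of at least five independent experiments.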
Signal transducer and activator of transcription 3, sequence (P40763 whole entry): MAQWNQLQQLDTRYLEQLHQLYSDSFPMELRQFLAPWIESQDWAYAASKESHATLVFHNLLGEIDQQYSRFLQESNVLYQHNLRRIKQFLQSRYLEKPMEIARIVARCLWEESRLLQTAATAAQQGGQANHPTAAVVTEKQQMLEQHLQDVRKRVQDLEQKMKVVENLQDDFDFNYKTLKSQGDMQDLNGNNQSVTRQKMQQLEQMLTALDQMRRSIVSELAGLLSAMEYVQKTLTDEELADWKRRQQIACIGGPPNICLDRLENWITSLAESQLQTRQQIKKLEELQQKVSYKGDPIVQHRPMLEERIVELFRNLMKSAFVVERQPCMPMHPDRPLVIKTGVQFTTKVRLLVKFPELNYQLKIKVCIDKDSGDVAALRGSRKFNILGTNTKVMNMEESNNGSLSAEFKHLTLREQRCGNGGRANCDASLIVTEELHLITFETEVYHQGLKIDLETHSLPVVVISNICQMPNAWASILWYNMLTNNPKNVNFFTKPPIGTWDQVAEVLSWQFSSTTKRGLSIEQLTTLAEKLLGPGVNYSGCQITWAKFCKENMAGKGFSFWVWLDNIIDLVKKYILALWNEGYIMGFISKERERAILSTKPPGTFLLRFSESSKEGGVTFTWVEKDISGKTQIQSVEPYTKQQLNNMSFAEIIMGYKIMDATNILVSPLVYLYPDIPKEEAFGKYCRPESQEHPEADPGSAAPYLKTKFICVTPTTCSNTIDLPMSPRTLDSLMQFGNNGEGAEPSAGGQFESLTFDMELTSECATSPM

With `COC(=O)[C@]12CCC(C)(C)C[C@H]1C1=CC[C@@H]3[C@@]4(C)CCC(=O)C(C)(C)[C@@H]4CC[C@@]3(C)[C@]1(C)CC2`, the IC50 in data set [1] was above 25 µM.
As for `CCOC(=O)/C=C/C1=C[C@]2(C)[C@H]3CC=C4[C@@H]5CC(C)(C)CC[C@]5(C(=O)OC)CC[C@@]4(C)[C@]3(C)CC[C@H]2C(C)(C)C1=O`, the IC50 in data set [1] was above 25 µM.
`COC(=O)C1=C[C@]2(C)[C@H]3CC=C4[C@@H]5CC(C)(C)CC[C@]5(C(=O)OC)CC[C@@]4(C)[C@]3(C)CC[C@H]2C(C)(C)C1=O` showed an IC50 in data set [1] above 25 µM.
Same read-out and setting: the same measure for `COC(=O)[C@]12CCC(C)(C)C[C@H]1C1=CC[C@@H]3[C@@]4(C)CC(C#N)=C(O)C(C)(C)[C@@H]4CC[C@@]3(C)[C@]1(C)CC2`: above 25 µM.
In the case of `COC(=O)[C@]12CCC(C)(C)C[C@H]1C1=CC[C@@H]3[C@@]4(C)C=CC(=O)C(C)(C)[C@@H]4CC[C@@]3(C)[C@]1(C)CC2`, in data set [1], the half-maximal inhibitory concentration (IC50) was above 25 µM.
The same measure, in the same setting: the figure for `COC(=O)[C@]12CCC(C)(C)C[C@H]1C1=CC[C@@H]3[C@@]4(C)CC(C=O)=C(O)C(C)(C)[C@@H]4CC[C@@]3(C)[C@]1(C)CC2` is above 25 µM; for `COC(=O)[C@]12CCC(C)(C)C[C@H]1C1=CC[C@@H]3[C@@]4(C)C=C(C#Cc5ccccc5)C(=O)C(C)(C)[C@@H]4CC[C@@]3(C)[C@]1(C)CC2` it is above 25 µM.
Molecule `COC(=O)[C@]12CCC(C)(C)C[C@H]1C1=CC[C@@H]3[C@@]4(C)C=C(C(=O)O)C(=O)C(C)(C)[C@@H]4CC[C@@]3(C)[C@]1(C)CC2` showed an IC50 in data set [1] above 25 µM. Further, in data set [2], the Ratio worked out at 0.41.
In data set [1], `COC(=O)[C@]12CCC(C)(C)C[C@H]1C1=CC[C@@H]3[C@@]4(C)C=C(c5ccccc5)C(=O)C(C)(C)[C@@H]4CC[C@@]3(C)[C@]1(C)CC2` gave an IC50 above 25 µM.
In turn, `COC(=O)[C@]12CCC(C)(C)C[C@H]1C1=CC[C@@H]3[C@@]4(C)C=C(Br)C(=O)C(C)(C)[C@@H]4CC[C@@]3(C)[C@]1(C)CC2` had an IC50 in data set [1] above 25 µM.
The molecule `COC(=O)[C@]12CCC(C)(C)C[C@H]1C1=CC[C@@H]3[C@@]4(C)C=C(I)C(=O)C(C)(C)[C@@H]4CC[C@@]3(C)[C@]1(C)CC2` displayed an IC50 in data set [1] above 25 µM.
In data set [1], `COC(=O)[C@]12CCC(C)(C)C[C@H]1[C@H]1C(=O)C=C3[C@@]4(C)C=C(C#N)C(=O)C(C)(C)[C@@H]4CC[C@@]3(C)[C@]1(C)CC2` [BARDOXOLONE METHYL] yielded an IC50 of 1.2 to 2.38 µM. The Ratio in data set [2] was 40.9.
`COC(=O)[C@]12CCC(C)(C)C[C@H]1C1=CC[C@@H]3[C@@]4(C)C=C(OC(C)=O)C(=O)C(C)(C)[C@@H]4CC[C@@]3(C)[C@]1(C)CC2` registered an IC50 in data set [1] above 25 µM.
`COC(=O)[C@]12CCC(C)(C)C[C@H]1C1=CC[C@@H]3[C@@]4(C)Cc5cnoc5C(C)(C)[C@@H]4CC[C@@]3(C)[C@]1(C)CC2`: the IC50 in data set [1] is above 25 µM.
For the molecule `COC(=O)[C@]12CCC(C)(C)C[C@H]1C1=CC[C@@H]3[C@@]4(C)C=C(C=O)C(=O)C(C)(C)[C@@H]4CC[C@@]3(C)[C@]1(C)CC2`, the IC50 in data set [1] was 7.69 µM; in data set [6], “Nd(Toxic)”. For the same molecule, the Activity entry in data set [3] and in data set [4] was “Toxic” each time. Further, in data set [5], the EC50 result is “Nd(Toxic)”.
`COC(=O)[C@]12CCC(C)(C)C[C@H]1C1=CC[C@@H]3[C@@]4(C)C=C(c5ccc(OC)cc5)C(=O)C(C)(C)[C@@H]4CC[C@@]3(C)[C@]1(C)CC2`: the IC50 in data set [1] was above 25 µM.
The molecule `CC1(C)CC[C@]2(C(=O)O)CC[C@]3(C)C(=CC[C@@H]4[C@@]5(C)CC[C@H](O)C(C)(C)[C@@H]5CC[C@]43C)[C@@H]2C1` [OLEANOLIC_ACID] gave an IC50 in data set [1] above 50 µM.
`COC(=O)[C@]12CCC(C)(C)C[C@H]1C1=CC[C@@H]3[C@@]4(C)C=C(C#N)C(=O)C(C)(C)[C@@H]4CC[C@@]3(C)[C@]1(C)CC2` registered an IC50 in data set [1] of 15.3 µM. Further, in data set [2], the Ratio came out at 1.69.
In data set [1], `COC(=O)[C@]12CCC(C)(C)C[C@H]1C1=CC[C@@H]3[C@@]4(C)C=C(c5ccc(C#N)cc5)C(=O)C(C)(C)[C@@H]4CC[C@@]3(C)[C@]1(C)CC2` registered an IC50 above 25 µM.
